Test results as given in article PMC4183631 (Journal of the American Chemical Society, 2014).
Blank lines part the entries; values can stand above or below the substance they belong to. No end group written: not given here.

Assays:
bacteria = details: cited from earlier work
[1] = Sedimentation velocity analytical ultracentrifugation; assay type: physicochemical; details: lowest possible rotor speed (3000 rpm); white coat on the AUC cell
[2] = system: S. Typhimurium ATCC 14028; experiment: Antimicrobial activity assay; assay type: cell-based, Salmonella enterica serovar Typhimurium; details: 20 μM peptide, AMA buffer (10 mM sodium phosphate, 1% TSB, pH 7.4), 1 h, 37 °C, colony counting; n = 3
Procedure, shortened: (§1)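 Cells grown overnight in dextrose-free TSB (37 °C, 16 h), subcultured 1:100 to OD600 ~0.6, washed twice in AMA buffer, set to OD600 0.5, then diluted 1:250. 9 parts culture to 1 part 10× peptide (200 μM stock) or water control; 1 h, 37 °C, 150 rpm. Tenfold dilutions plated on TSB agar, 15 h, 37 °C; 30–200-colony plates counted. Three trials, ≥2 peptide preparations; mean and standard deviation.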

E. coli ATCC 25922 [3] = experiment: Antimicrobial activity assay; assay type: cell-based, Escherichia coli; details: 20 μM peptide, AMA buffer (10 mM sodium phosphate, 1% TSB, pH 7.4), 1 h, 37 °C, colony counting; n = 3
Procedure, shortened: as §1

[4] = system: L. monocytogenes ATCC 19115; experiment: Antimicrobial activity assay; assay type: cell-based, Listeria monocytogenes; details: 20 μM peptide, AMA buffer (10 mM sodium phosphate, 1% TSB, pH 7.4), 1 h, 37 °C, colony counting; n = 3
Procedure, shortened: as §1, with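 “Strain grown” for “Cells grown”, “in BHI” for “in dextrose-free TSB”, “diluted 1:500.” for “diluted 1:250.”, “on BHI” for “on TSB”, “agar, 20” for “agar, 15”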

S. aureus ATCC 25923 = experiment: Antimicrobial activity assay; assay type: cell-based, Staphylococcus aureus; details: 20 μM peptide, AMA buffer (10 mM sodium phosphate, 1% TSB, pH 7.4), 1 h, 37 °C, colony counting; n = 3
Procedure, shortened: as §1, with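 “Strain grown” for “Cells grown”, “OD600 0.6,” for “OD600 0.5,”, “diluted 1:100.” for “diluted 1:250.”, “agar, 20” for “agar, 15”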

E. coli ATCC 25922 [5] = experiment: Bacterial agglutination assay; assay type: cell-based, Escherichia coli; details: for peptide concentration at which the bacteria were agglutinated: 0–20 μM peptide, 50% MHB pH 7.4, 6 h, OD600
Procedure, shortened: (§2)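 Mid-log bacteria (LB for E. coli, BHI for Listeria), washed, held at OD600 0.25 in 50% MHB pH 7.4. Mixed 9:1 with 10× peptide (50, 100, 200 μM stocks) or water in a cuvette; OD600 read over time. At 6 h, for 20 μM samples, supernatant and agglutinate resuspended in fresh 50% MHB were serially diluted and plated (37 °C; LB agar 15 h, BHI agar 20 h). Three trials; mean ± SD.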

[6] = system: L. monocytogenes ATCC 19115; experiment: Bacterial agglutination assay; assay type: cell-based, Listeria monocytogenes; details: for peptide concentration at which the bacteria were agglutinated: 0–20 μM peptide, 50% MHB pH 7.4, 6 h, OD600
Procedure, shortened: as §2

[7] = biological target: HD6 F29A mutant, oxidized form (human); experiment: AUC
[8] = 20 μM peptide, 6 h, bacterium not given
[9] = 20 μM peptide, bacterial culture 10^8 CFU/mL in cuvette
[10] = 20 μM peptide, 6 h, mean ± SDM, n = 3

Substance: AFTCHCRR-SCYSTEYSYGTCTVMGINHRFCCL (bicyclic or more) [HD6, Human α-defensin 6]
antibacterial activity in vitro (bacteria): negligible antibacterial activity
time within which the peptide sedimented (rapid peptide aggregation) [1]: ≤ 15 min
antibacterial activity [2]: neither HD6 nor the mutants exhibit significant antibacterial activity
antibacterial activity (E. coli ATCC 25922 [3]): neither HD6 nor the mutants exhibit significant antibacterial activity
antibacterial activity [4]: neither HD6 nor the mutants exhibit significant antibacterial activity
antibacterial activity (S. aureus ATCC 25923): neither HD6 nor the mutants exhibit significant antibacterial activity
CFU/mL of the resuspension following agitation (E. coli ATCC 25922 [5]; [8]): comparable to that of the untreated control
log reduction in CFU/mL of the supernatant relative to the bacteria-only control (E. coli ATCC 25922 [5]; [8]): ca. 1.3 fold log
time for clumps to sediment to the bottom of the cuvette and clarify the medium (E. coli ATCC 25922 [5]; [9]): ~2 h
time to bacterial clumping observed by the eye after mixing (E. coli ATCC 25922 [5]; [9]): ≤ 5 min
CFU/mL of the resuspension following agitation [6, 8]: comparable to that of the untreated control
log reduction in CFU/mL of the supernatant relative to the bacteria-only control [6, 8]: ca. 1.3 fold log
time for clumps to sediment to the bottom of the cuvette and clarify the medium [6, 9]: ~2 h
time to bacterial clumping observed by the eye after mixing [6, 9]: ≤ 5 min

Substance: ATCYCRTGRCATRESLSGVCEISGRLYRLCCR (also: bicyclic or more (positions not given here)) [HD5, reference compound]
antibacterial activity in vitro (bacteria): broad-spectrum antibacterial activity

Substance: H27W (AFTCHCRRSCYSTEYSYGTCTVMGINWRFCCL; disulfide (positions not given here); ends not checked; UniProt Q01524 69-100, looked up, variant H27W)
peptide concentration at which the bacteria were agglutinated (E. coli ATCC 25922 [5]): ≥ 10 µM
peptide concentration at which the bacteria were agglutinated [6]: ≥ 10 µM

stoichiometry N [7]: 2
Substance: HD6 F29A mutant, oxidized form (peptide)

Substance: I25T (AFTCHCRRSCYSTEYSYGTCTVMGTNHRFCCL; disulfide (positions not given here); ends not checked; UniProt Q01524 69-100, looked up, variant I25T)
peptide concentration at which the bacteria were agglutinated (E. coli ATCC 25922 [5]): ≥ 10 µM
peptide concentration at which the bacteria were agglutinated [6]: ≥ 10 µM

Substance: V22T (AFTCHCRRSCYSTEYSYGTCTTMGINHRFCCL; disulfide (positions not given here); ends not checked; UniProt Q01524 69-100, looked up, variant V22T)
peptide concentration at which the bacteria were agglutinated (E. coli ATCC 25922 [5]): ≥ 10 µM
CFU/mL reduction of the supernatant, in words (E. coli ATCC 25922 [5]; [10]): smaller decrease in CFU/mL for the supernatant
peptide concentration at which the bacteria were agglutinated [6]: ≥ 10 µM
CFU/mL reduction of the supernatant, in words [6, 10]: smaller decrease in CFU/mL for the supernatant
